Measurements collected from several papers.
Protocols differ between the studies behind these lines.
Organism: Salmonella enterica
Observed: microbial growth

For `C[C@H]1[C@H](NC(=O)/C(=N\OC(C)(C)C(=O)O)c2csc(N)n2)C(=O)N1S(=O)(=O)O`, the MIC was ≤ 0.03 µg/mL (agar dilution; TYPHI).
The MIC of `CC1=NN(CNc2ccc(C(=O)O)cc2)C(=O)C1=NNn1c(-c2ccccc2)nc2ccccc2c1=O` is reported as 50.5 µM (broth dilution; PARATYPHI; 24 h).
`CO/N=C(\C(=O)N[C@@H]1C(=O)N2C(C(=O)O)=C(CSC(=O)c3ccco3)CS[C@H]12)c1csc(N)n1` gave an MIC of 1 µg/mL (ENTERITIDIS; 20 h, pH 5.5).
`CC1(C)S[C@@H]2[C@H](NC(=O)[C@H](N)c3ccccc3)C(=O)N2[C@H]1C(=O)O` has an MIC of 32 µg/mL (broth dilution; PARATYPHI; 16 h).
With `CC(=O)NCN1N=C(C)C(=NNn2c(-c3ccccc3)nc3ccccc3c2=O)C1=O` the MIC was 59.9 µM (broth dilution; PARATYPHI; 24 h).
`CS(=O)(=O)c1ccc([C@@H](O)[C@@H](CF)NC(=O)C(Cl)Cl)cc1` has an MIC of 4 µg/mL (CHOLERAESUIS; 20 h, pH 7).
`CO[C@H]1O[C@H](COC(c2ccccc2)(c2ccccc2)c2ccccc2)[C@@H](OC(=O)c2ccc(C(C)(C)C)cc2)[C@H](OC(=O)c2ccc(C(C)(C)C)cc2)[C@H]1OC(=O)c1ccc(C(C)(C)C)cc1` gave an MIC of 2 µg/mL (broth dilution; TYPHI).
For `O=C(N[C@H](CO)[C@H](O)c1ccc([N+](=O)[O-])cc1)C(Cl)Cl`, the MIC was 2 µg/mL (CHOLERAESUIS; 20 h, pH 5.5).
`CC1=NN(CNc2ccccc2[N+](=O)[O-])C(=O)C1=NNn1c(-c2ccccc2)nc2ccccc2c1=O` has an MIC of 50.4 µM (broth dilution; PARATYPHI; 24 h).
`CCn1cc(C(=O)O)c(=O)c2ccc(C)nc21` gave an MIC of 15.6 µg/mL (broth dilution; TYPHI; 24 h).
With `CCCCCCCCCCCC(=O)OC[C@H]1O[C@@H](n2cc(C)c(=O)[nH]c2=O)C[C@@H]1O` the MIC was 1 µg/mL (broth dilution; TYPHI).
`[H]/N=C(/N)N[C@H]1[C@H](O)[C@@H](O)[C@H](O[C@@H]2O[C@@H](C)[C@](O)(C=O)[C@H]2O[C@@H]2O[C@@H](CO)[C@H](O)[C@@H](O)[C@@H]2NC)[C@@H](N/C(N)=N\[H])[C@@H]1O` has an MIC of 4100 µg/mL (CHOLERAESUIS; 20 h, pH 7).
`O=C(O)c1cn(C2CC2)c2cc(N3CCNCC3)c(F)cc2c1=O` gave an MIC of 62.5 µg/mL (broth dilution; TYPHI; 24 h).
For `O=C1NN=C(N=Cc2ccc(O)cc2O)C1=NNn1c(-c2ccccc2)nc2ccccc2c1=O`, the MIC was 53.5 µM (broth dilution; PARATYPHI; 24 h).
The MIC of `CCCCCCCCCCCC(=O)OC[C@H]1O[C@@H](n2cc(C)c(=O)[nH]c2=O)C[C@@H]1OC(=O)c1ccc(C(C)(C)C)cc1` is reported as 0.5 µg/mL (broth dilution; TYPHI).
`CO/N=C(\C(=O)N[C@@H]1C(=O)N2C(C(=O)O)=C(CSc3nc(=O)c(=O)[nH]n3C)CS[C@H]12)c1csc(N)n1` gave an MIC of 0.125 µg/mL (CHOLERAESUIS; 20 h, pH 5.5).
For `CC1=NN(CNc2ccc(Cl)cc2)C(=O)C1=NNn1c(-c2ccccc2)nc2ccccc2c1=O`, the MIC was 103 µM (broth dilution; PARATYPHI; 24 h).
For `C[C@H]1COc2c(N3CCN(C)CC3)c(F)cc3c(=O)c(C(=O)O)cn1c23`, the MIC was ≤ 0.03 µg/mL (agar dilution; TYPHI).
`CCN1CCN(c2cc3c(cc2F)c(=O)c(C(=O)O)cn3C2CC2)CC1` gave an MIC of 0.0625 µg/mL (CHOLERAESUIS; 20 h, pH 7.2).
With `O=C1NN=C(N=Cc2ccccc2)C1=NNn1c(-c2ccccc2)nc2ccccc2c1=O` the MIC was 114 µM (broth dilution; PARATYPHI; 24 h).
